In publication PMC3665732 (Chemical biology & drug design, 2013):

Experiments:
Albino Swiss mice [1] = test: Forced swim test; type: in vivo; conditions: 30 min before the test; for antidepressant effect in the forced swim test (in words): mice, ip
Procedure, shortened: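 Male Albino Swiss mice (24-28 g), kept at 20 ± 1°C with free food and water and used once. Test compound was injected 30 min before the session. Each mouse swam 6 min in a glass cylinder (25 cm high, 10 cm diameter) holding 6 cm of water at 23-25°C. An observer timed immobility (floating, small head-keeping movements) over the last 4 min, after 2 min habituation. Mean ± SEM; Dunnett's test vs vehicle.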

Albino Swiss mice [2] = test: Locomotor activity test; type: in vivo; conditions: 8 20 mg/kg, 10 5 mg/kg, 12 10 mg/kg; ip 30 min before the test; first 6 minutes; vehicle 554 ± 46

Q: Which “reduction in mice immobility time” value (Albino Swiss mice [1]; 20 mg/kg ip) does the source give for `CCCCCCCCN1CCN(c2ccc3cc([N+](=O)[O-])ccc3n2)CC1` [Compound 8, 2-(4-Octyl-piperazin-1-yl)-6-nitroquinoline] here?
A: Its value is 15%.

Q: What about the “antidepressant effect in the forced swim test (in words)” value (“antidepressant effect” below) (Albino Swiss mice [1]) of the same compound?
A: The value was “moderate antidepressant activity”.

Q: What about the “Locomotor activity 6 minutes (number of light beam crossings ± S.E.M.)” value (Albino Swiss mice [2]) of the same compound?
A: Its value is 453 ± 41.

Q: How did the “antidepressant effect” value (Albino Swiss mice [1]) turn out when `CCCCCCCCCN1CCN(c2ccc3cc([N+](=O)[O-])ccc3n2)CC1` [Compound 9, 2-(4-Nonyl-piperazin-1-yl)-6-nitroquinoline] was run?
A: The value was “ineffective”.

Q: What does the source list for `CCCCCCCCCCN1CCN(c2ccc3cc([N+](=O)[O-])ccc3n2)CC1` [Compound 10, 2-(4-Decylo-piperazin-1-yl)-6-nitroquinoline]?
A: reduction in mice immobility time (Albino Swiss mice [1]; 5 mg/kg ip): 12%; antidepressant effect in the forced swim test (in words) (Albino Swiss mice [1]): moderate antidepressant activity; Locomotor activity 6 minutes (number of light beam crossings ± S.E.M.) (Albino Swiss mice [2]): 239 ± 41

Q: For `CCCCCCCCCCCN1CCN(c2ccc3cc([N+](=O)[O-])ccc3n2)CC1` [Compound 11, 2-(4-Undecyl-piperazin-1-yl)-6-nitroquinoline], which “antidepressant effect” value (Albino Swiss mice [1]) is on record?
A: The value was “ineffective”.

Q: What does the source list for `CCCCCCCCCCCCN1CCN(c2ccc3cc([N+](=O)[O-])ccc3n2)CC1` [Compound 12, 2-(4-Dodecyl-piperazin-1-yl)-6-nitroquinoline]?
A: reduction in mice immobility time (Albino Swiss mice [1]; 5 mg/kg ip): 10%; reduction in mice immobility time (Albino Swiss mice [1]; 10 mg/kg ip): 8%; antidepressant effect in the forced swim test (in words) (Albino Swiss mice [1]): moderate antidepressant activity; Locomotor activity 6 minutes (number of light beam crossings ± S.E.M.) (Albino Swiss mice [2]): 628 ± 55
